Results as given in ChEMBL document CHEMBL3233008, “Design, synthesis, and biological evaluation of Erythrina alkaloid analogues as neuronal nicotinic acetylcholine receptor antagonists” (J Med Chem, 2013).
Activity calls are given as the source filed them. No cut-off for these calls is given here.

Assays:
[1] = Selectivity ratio of Ki for rat/mouse alpha7 nAChR/5HT3A to Ki for rat alpha4/beta2 nAChR
[2] = target: Sodium-dependent serotonin transporter (Homo sapiens, UniProt P31645); experiment: Displacement of [3H]-serotonin from human SERT expressed in African green monkey COS7 cells after 10 mins; type: cell-based, COS-7
Summary of the method: (§1)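 COS7 cells transiently transfected with human SERT, NET or DAT, assayed 40–48 h later. 30 min preincubation with compound in PBS pH 7.4 plus 0.1 mM CaCl2, 0.5 mM MgCl2; ascorbic acid 1 mM added for NET/DAT. Substrate 50 nM final: [3H]serotonin for SERT, [3H]dopamine for NET/DAT.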

[3] = Displacement of [3H]MLA from rat/mouse alpha7 nAChR/5HT3A expressed in tsA201 cells; type: cell-based
Summary of the method: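 [3H]MLA binding on membranes from tsA201 cells transiently expressing a chimera of rat α7 amino-terminal domain and murine 5-HT3A ion-channel domain. Ki from IC50 via Cheng–Prusoff; 3–5 experiments in duplicate.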

[4] = target: Neuronal acetylcholine receptor; alpha4/beta2 (Rattus norvegicus, UniProt P09483+P12390); experiment: (§2) Displacement of [3H]epibatidine from rat alpha4/beta2 nAChR expressed in HEK293 cells; type: cell-based
Summary of the method: (§3)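 Membranes from HEK293 cells stably expressing rat α4β2, α3β4 or α4β4; [3H]epibatidine competition binding. IC50 converted to Ki by Cheng–Prusoff. Means of 3–5 experiments in duplicate.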

[5] = target: Neuronal acetylcholine receptor; alpha4/beta2 (Rattus norvegicus) (UniProt P09483+P12390); experiment: as §2; type: cell-based; summary of the method: as §3
[6] = target: T1, Neuronal acetylcholine receptor; alpha3/beta4 (Rattus norvegicus, UniProt P04757+P12392); experiment: Antagonist activity at rat alpha3/beta4 nAChR expressed in HEK293 cells assessed as inhibition of (S)-nicotine-induced activity by FLIPR membrane potential blue assay; type: cell-based
Summary of the method: (§4)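 Mouse α4β2 in stably transfected HEK293T cells and rat α3β4 in stable HEK293 cells; FLIPR Membrane Potential Blue read-out. (S)-Nicotine agonist at EC70–EC80: 1 μM for α4β2, 3 μM for α3β4. Functional IC50 from 3–5 experiments in duplicate.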

[7] = target: Sodium-dependent dopamine transporter (Homo sapiens, UniProt Q01959); experiment: Displacement of [3H]-dopamine from human DAT expressed in African green monkey COS7 cells after 10 mins; type: cell-based, COS-7; summary of the method: as §1
[8] = target: Neuronal acetylcholine receptor; alpha4/beta4 (Rattus norvegicus, UniProt P09483+P12392); experiment: Displacement of [3H]epibatidine from rat alpha4/beta4 nAChR expressed in HEK293 cells; type: cell-based; summary of the method: as §3
[9] = target: T1, Neuronal acetylcholine receptor; alpha3/beta4; experiment: Displacement of [3H]epibatidine from rat alpha3/beta4 nAChR expressed in HEK293 cells; type: cell-based; summary of the method: as §3
Mus musculus = experiment: Antidepressant like activity in mouse at 30 mg/kg, sc administered 20 mins before test measured for 6 mins by forced swimming test; type: functional, organism-based; design: dose 30 mg/kg
Summary of the method: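 Mice, n = 7–8, placed singly in a 16 cm beaker holding 20 cm of water at 23.5–24.5 °C. Compound in 0.9% saline given sc at 10 mL/kg 20 min before testing. Swim distance tracked by camera over 6 min, with the first minute excluded. Analysed by one-way ANOVA with planned comparisons.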

Rattus norvegicus [10] = organism: Rattus norvegicus; experiment: Selectivity ratio of Ki for rat alpha3/beta4 nAChR to Ki for rat alpha4/beta2 nAChR
[11] = target: Sodium-dependent noradrenaline transporter (Homo sapiens, UniProt P23975); experiment: Displacement of [3H]-dopamine from human NET expressed in African green monkey COS7 cells after 10 mins; type: cell-based, COS-7; summary of the method: as §1
[12] = target: Nicotinic acetylcholine receptor alpha-4/beta-2 (Mus musculus, UniProt Q8R493+Q9ERK7); experiment: Antagonist activity at mouse alpha4/beta2 nAChR expressed in HEK293 cells assessed as inhibition of (S)-nicotine-induced activity by FLIPR membrane potential blue assay; type: cell-based; summary of the method: as §4
Rattus norvegicus [13] = organism: Rattus norvegicus; experiment: Selectivity ratio of Ki for rat alpha4/beta4 nAChR to Ki for rat alpha4/beta2 nAChR
[14] = target: Neuronal acetylcholine receptor subunit alpha-7 (Homo sapiens, UniProt P36544); experiment: Displacement of [3H]cytisine from alpha7 nAChR (unknown origin)
[15] = target: Neuronal acetylcholine receptor; alpha4/beta2 (Homo sapiens, UniProt P17787+P43681); experiment: Displacement of [3H]cytisine from alpha4/beta2 nAChR (unknown origin); type: protein-complex assay

Chain of Nicotinic acetylcholine receptor alpha-4/beta-2 (Q9ERK7 whole entry): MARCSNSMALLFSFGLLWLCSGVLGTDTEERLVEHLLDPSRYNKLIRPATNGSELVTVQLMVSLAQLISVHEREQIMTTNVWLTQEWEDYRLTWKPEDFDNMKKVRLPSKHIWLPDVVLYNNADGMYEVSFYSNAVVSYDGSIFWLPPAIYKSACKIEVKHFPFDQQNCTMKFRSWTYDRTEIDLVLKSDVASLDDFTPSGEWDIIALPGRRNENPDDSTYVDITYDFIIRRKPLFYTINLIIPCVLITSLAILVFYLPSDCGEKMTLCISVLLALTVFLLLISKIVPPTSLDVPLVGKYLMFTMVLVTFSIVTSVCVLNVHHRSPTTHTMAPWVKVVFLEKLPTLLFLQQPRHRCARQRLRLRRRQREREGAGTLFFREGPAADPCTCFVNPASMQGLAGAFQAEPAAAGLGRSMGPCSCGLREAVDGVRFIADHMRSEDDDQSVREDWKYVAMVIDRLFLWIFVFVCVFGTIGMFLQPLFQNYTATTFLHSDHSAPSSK
Chain of Nicotinic acetylcholine receptor alpha-4/beta-2 (Q8R493 whole entry): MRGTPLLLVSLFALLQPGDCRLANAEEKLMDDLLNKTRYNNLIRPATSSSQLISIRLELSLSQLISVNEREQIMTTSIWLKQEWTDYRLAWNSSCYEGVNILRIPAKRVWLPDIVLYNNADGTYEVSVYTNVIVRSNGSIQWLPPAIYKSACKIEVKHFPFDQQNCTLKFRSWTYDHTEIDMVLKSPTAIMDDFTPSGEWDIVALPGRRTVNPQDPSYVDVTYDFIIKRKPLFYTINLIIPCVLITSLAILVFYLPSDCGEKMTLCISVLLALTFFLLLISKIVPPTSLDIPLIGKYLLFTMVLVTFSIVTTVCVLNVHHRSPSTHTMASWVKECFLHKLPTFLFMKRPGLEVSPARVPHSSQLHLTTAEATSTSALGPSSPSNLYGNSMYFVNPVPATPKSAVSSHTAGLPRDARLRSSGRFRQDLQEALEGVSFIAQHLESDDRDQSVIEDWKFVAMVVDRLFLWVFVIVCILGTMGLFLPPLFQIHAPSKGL
T1 sequence (P04757 whole entry): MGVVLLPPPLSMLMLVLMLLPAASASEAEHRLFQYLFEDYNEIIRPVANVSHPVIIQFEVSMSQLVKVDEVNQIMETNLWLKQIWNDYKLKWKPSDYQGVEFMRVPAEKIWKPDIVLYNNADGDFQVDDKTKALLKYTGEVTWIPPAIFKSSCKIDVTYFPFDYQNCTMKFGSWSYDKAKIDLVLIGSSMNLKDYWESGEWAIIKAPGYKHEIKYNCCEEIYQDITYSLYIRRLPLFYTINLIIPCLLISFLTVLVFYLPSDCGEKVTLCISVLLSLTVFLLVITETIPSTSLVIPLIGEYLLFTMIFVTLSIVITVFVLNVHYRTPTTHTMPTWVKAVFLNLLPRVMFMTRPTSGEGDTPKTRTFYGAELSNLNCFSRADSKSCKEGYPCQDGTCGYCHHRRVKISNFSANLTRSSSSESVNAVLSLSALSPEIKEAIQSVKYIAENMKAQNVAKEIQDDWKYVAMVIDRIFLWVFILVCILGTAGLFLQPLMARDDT
T1 sequence (P12392 whole entry): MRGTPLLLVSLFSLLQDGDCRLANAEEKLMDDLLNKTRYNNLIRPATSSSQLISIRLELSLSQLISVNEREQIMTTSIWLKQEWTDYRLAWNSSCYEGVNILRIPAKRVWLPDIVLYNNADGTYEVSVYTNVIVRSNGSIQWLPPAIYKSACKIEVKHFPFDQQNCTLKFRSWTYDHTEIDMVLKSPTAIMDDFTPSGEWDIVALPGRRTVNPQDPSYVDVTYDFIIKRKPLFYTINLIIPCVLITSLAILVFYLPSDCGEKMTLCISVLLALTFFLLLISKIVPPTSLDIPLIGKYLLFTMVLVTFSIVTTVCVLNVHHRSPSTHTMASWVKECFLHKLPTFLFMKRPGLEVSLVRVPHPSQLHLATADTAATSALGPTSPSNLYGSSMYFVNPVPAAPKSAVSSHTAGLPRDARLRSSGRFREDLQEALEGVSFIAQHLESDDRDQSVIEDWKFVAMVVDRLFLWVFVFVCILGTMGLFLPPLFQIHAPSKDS
Chain of Neuronal acetylcholine receptor; alpha4/beta4 (P09483 whole entry): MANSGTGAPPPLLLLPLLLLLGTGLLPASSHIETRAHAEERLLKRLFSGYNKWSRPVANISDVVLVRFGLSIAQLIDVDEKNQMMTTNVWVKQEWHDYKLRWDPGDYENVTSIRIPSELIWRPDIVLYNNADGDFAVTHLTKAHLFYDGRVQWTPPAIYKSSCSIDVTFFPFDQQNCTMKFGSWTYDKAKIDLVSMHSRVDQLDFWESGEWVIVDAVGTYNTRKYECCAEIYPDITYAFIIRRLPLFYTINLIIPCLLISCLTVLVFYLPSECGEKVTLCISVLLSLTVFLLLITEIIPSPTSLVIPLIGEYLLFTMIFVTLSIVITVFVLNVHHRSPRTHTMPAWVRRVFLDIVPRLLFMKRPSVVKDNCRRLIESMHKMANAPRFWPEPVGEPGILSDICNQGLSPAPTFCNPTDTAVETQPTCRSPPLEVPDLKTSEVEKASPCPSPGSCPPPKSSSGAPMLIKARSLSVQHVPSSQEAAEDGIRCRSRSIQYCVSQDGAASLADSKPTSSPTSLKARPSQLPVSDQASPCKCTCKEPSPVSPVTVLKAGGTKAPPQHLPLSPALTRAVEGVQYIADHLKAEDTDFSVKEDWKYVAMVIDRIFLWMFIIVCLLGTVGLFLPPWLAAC
Chain of Neuronal acetylcholine receptor; alpha4/beta4 (P12392 whole entry): as the sequence (P12392 whole entry) above
Chain of Neuronal acetylcholine receptor; alpha4/beta2 (Rattus norvegicus, UniProt P09483+P12390) (P09483 whole entry): as the sequence (P09483 whole entry) above
Chain of Neuronal acetylcholine receptor; alpha4/beta2 (Rattus norvegicus, UniProt P09483+P12390) (P12390 whole entry): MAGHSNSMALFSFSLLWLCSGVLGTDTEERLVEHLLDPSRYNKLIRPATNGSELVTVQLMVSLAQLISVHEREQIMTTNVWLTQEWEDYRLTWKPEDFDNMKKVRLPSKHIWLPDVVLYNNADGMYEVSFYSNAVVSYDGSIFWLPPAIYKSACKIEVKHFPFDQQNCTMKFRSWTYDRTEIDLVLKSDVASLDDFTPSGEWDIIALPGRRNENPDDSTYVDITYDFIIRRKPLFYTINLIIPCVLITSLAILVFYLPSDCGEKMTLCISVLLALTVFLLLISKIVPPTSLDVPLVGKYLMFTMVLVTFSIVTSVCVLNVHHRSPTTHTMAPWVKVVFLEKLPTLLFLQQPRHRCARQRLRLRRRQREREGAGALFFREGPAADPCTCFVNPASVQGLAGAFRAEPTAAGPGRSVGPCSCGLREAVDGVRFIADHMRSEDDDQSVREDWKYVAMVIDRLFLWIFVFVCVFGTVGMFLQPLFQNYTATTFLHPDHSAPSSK
Chain of Neuronal acetylcholine receptor subunit alpha-7 (P36544 whole entry): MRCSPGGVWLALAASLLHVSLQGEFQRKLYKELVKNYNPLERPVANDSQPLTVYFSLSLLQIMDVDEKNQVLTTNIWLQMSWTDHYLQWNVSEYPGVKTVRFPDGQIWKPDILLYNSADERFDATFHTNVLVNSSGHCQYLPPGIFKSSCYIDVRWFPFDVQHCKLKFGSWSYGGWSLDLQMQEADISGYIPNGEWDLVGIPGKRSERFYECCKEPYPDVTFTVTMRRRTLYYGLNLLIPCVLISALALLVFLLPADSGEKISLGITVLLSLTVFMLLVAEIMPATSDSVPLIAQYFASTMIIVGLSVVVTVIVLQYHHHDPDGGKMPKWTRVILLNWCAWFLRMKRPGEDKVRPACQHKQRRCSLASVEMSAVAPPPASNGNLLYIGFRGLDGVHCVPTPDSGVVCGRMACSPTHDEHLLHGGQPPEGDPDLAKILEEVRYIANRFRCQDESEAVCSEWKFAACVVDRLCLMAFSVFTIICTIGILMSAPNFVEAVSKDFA
Chain of Sodium-dependent noradrenaline transporter (P23975 whole entry): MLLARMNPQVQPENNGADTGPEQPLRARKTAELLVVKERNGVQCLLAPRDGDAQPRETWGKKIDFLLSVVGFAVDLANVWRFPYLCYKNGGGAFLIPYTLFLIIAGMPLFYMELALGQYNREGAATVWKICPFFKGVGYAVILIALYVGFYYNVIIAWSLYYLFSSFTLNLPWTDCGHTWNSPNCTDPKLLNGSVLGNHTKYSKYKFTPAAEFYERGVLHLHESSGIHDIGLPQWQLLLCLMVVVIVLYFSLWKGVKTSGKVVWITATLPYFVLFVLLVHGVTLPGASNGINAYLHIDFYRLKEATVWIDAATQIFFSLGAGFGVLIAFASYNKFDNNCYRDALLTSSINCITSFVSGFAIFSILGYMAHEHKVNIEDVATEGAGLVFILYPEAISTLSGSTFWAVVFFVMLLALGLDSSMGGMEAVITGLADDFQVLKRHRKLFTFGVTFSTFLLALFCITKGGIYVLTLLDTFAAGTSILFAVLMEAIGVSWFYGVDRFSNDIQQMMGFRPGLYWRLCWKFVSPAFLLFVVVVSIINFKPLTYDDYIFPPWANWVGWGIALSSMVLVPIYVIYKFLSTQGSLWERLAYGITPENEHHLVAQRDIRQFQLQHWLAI
Chain of Sodium-dependent serotonin transporter (P31645 whole entry): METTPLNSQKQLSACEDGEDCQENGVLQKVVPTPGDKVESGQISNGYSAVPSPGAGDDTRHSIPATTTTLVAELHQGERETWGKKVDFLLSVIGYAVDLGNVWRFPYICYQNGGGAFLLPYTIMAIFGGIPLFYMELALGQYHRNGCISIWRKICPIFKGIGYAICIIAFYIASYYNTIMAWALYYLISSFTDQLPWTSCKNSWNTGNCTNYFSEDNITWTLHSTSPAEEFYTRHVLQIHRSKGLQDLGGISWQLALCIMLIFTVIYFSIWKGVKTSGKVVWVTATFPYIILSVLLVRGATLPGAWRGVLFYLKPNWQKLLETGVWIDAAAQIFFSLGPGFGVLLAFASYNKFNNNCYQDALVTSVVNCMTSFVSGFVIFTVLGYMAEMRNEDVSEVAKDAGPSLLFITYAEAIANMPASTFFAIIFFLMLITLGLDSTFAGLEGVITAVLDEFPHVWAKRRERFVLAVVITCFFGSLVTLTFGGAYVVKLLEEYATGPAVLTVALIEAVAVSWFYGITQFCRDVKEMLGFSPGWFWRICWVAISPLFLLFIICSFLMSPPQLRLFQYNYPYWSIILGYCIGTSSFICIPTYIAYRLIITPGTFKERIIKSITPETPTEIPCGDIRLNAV

| SMILES | Ki [3] | Ki [4] | inhibition [5] | IC50 [6] | Ki [8] | Ki [9] | IC50 [12] | also measured |
| --- | --- | --- | --- | --- | --- | --- | --- | --- |
| COc1cc2c(cc1OC)CN(C)CC2 | > 500 µM | 0.87 µM | Dose-dependent effect | 100 µM | 300 µM | 300 µM | 12 µM | Ratio Ki [1]: > 300; Ki [2]: 46.7 µM; Ki [7]: > 10 mM; Activity (Mus musculus): Active; Ratio Ki (Rattus norvegicus [10]): > 300; Ki [11]: 129 µM; Ratio Ki (Rattus norvegicus [13]): > 300 |
| CN1CCc2cc3c(cc2C1)OCO3 | 500 µM | 1.7 µM | Dose-dependent effect | 300 µM | 50 µM | 300 µM | 2.6 µM | – |
| CCCCC1c2cc(OC)c(OC)cc2CCN1C (stereo unspecified) | – | 30 µM | – | – | – | – | > 300 µM | – |
| CO[C@H]1CC=C2CCN3CCC4=C(CC(=O)OC4)[C@]23C1 | – | – | – | – | – | – | – | Ki [14]: 10.5 µM |
| COc1cc2c(cc1O)CCN(C)C2 | > 500 µM | 10 µM | Dose-dependent effect | 1000 µM | 100 µM | 300 µM | 33 µM | – |
| CCC1c2cc(OC)c(OC)cc2CCN1C (stereo unspecified) | – | 300 µM | – | – | – | – | > 300 µM | – |
| COc1cc2c(cc1OC)C(C1CCCCC1)N(C)CC2 (stereo unspecified) | – | 300 µM | – | – | – | – | > 300 µM | – |
| COc1cc2c(cc1OC)C(c1ccccc1)N(C)CC2 (stereo unspecified) | – | 100 µM | – | – | – | – | > 300 µM | – |
| COc1cccc(C2c3cc(OC)c(OC)cc3CCN2C)c1 (stereo unspecified) | – | 300 µM | – | – | – | – | > 300 µM | – |
| COc1ccc(C2c3cc(OC)c(OC)cc3CCN2C)cc1OC (stereo unspecified) | – | > 300 µM | – | – | – | – | > 300 µM | – |
| CN1CCc2cc(O)c(O)cc2C1 | > 500 µM | 6.8 µM | Dose-dependent effect | > 1000 µM | 100 µM | 100 µM | 16 µM | – |
| COc1cc2c(cc1O)CN(C)CC2 | > 500 µM | 1.7 µM | Dose-dependent effect | > 1000 µM | 100 µM | 300 µM | 4.4 µM | – |
| COc1cc2c(cc1OC)C1CCCN1CC2 (racemic) | > 500 µM | 5.5 µM | Dose-dependent effect | 100 µM | 100 µM | 300 µM | 31 µM | – |
| c1c2c(cc3c1OCO3)C1CCCN1CC2 (racemic) | – | 0.55 µM | Dose-dependent effect | 100 µM | 21 µM | 100 µM | 3.3 µM | – |
| COc1cc2c(cc1O)CCN1CCCC21 (racemic) | 500 µM | 100 µM | Dose-dependent effect | 300 µM | 100 µM | 300 µM | 50 µM | – |
| COc1cc2c(cc1O)C1CCCN1CC2 (racemic) | 300 µM | 3.4 µM | Dose-dependent effect | 300 µM | 100 µM | 100 µM | 23 µM | – |
| Oc1cc2c(cc1O)C1CCCN1CC2 (racemic) | 300 µM | 11 µM | Dose-dependent effect | 1000 µM | 50 µM | 100 µM | 100 µM | – |
| COc1cc2c(cc1OC)[C@]13CCCC[C@H]1CCN3CC2 (relative stereo) | 30 µM | 100 µM | Dose-dependent effect | 50 µM | 100 µM | 100 µM | 31 µM | – |
| c1c2c(cc3c1OCO3)[C@]13CCCC[C@H]1CCN3CC2 (relative stereo) | 18 µM | 7.3 µM | Dose-dependent effect | 50 µM | 50 µM | 30 µM | 9.2 µM | – |
| COc1cc2c(cc1O)CCN1CC[C@@H]3CCCC[C@@]231 (relative stereo) | 20 µM | 8.5 µM | Dose-dependent effect | 50 µM | 50 µM | 100 µM | 2.3 µM | – |
| COc1cc2c(cc1O)[C@]13CCCC[C@H]1CCN3CC2 (relative stereo) | 5.5 µM | 18 µM | Dose-dependent effect | 33 µM | 23 µM | 30 µM | 2.9 µM | – |
| Oc1cc2c(cc1O)[C@]13CCCC[C@H]1CCN3CC2 (relative stereo) | 7.3 µM | 1.5 µM | Dose-dependent effect | 50 µM | 19 µM | 30 µM | 0.58 µM | – |
| COc1cc2c(cc1O)CCN1CC=C3C=C[C@H](OC)C[C@]321 [ERYSODINE] | – | – | – | – | – | – | – | Ki [14]: 7.5 µM |
| COc1cc2c(cc1OC)[C@]13C[C@@H](OC)C=CC1=CCN3CC2 [ERYSOTRINE] | – | – | – | – | – | – | – | Ki [15]: 600 nM |
